“Also recorded” adds a separate entry of the source. Structures can show the parent of a compound that is named as a salt. Where two headings read alike, the source gives them in different places.
What was measured:
HBV [1] = assay: microbe, parasite or virus in culture; conditions: Hepatitis B virus, HepG2 2.2.15, 288 h, read-out: IC50 against Anti-HBV
HBV^WT [2] = assay: HBV^WT viremia in hu-liver-chimeric-uPA+/+/SCID+/+ mice; type: in vivo; conditions: 0.02 mg/kg/day oral, 14 days
HepG2 cells = type: cell-based; conditions: up to 100 μM; for mtDNA synthesis / mtDNA levels / L-lactate levels in culture medium: 12 days culture; for mtDNA synthesis / mtDNA levels: real-time mtDNA-PCR; for viable cell numbers (MTT assay): day 5 of culture
HBV [3] = conditions: for S.I. with Anti-HBV (CC50/IC50): HepG2 2.2.15 cells
HIV-1NL4-3 = conditions: MT-4 cells
[4] = system: HBVETV-R^L180M/S202G/M204V; assay: Southern blot assay, Huh-7 cells transfected with ETV-resistant HBV plasmid; type: cell-based; conditions: Hepatitis B virus, Huh-7, read-out: IC50 against HBVETV-R^L180M/S202G/M204V
Method in brief: (§1)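 Huh-7 cells were transfected with the HBV variant-containing plasmid and cultured with a range of test compound concentrations. Core-associated HBV DNA was extracted and detected by Southern blot hybridization. IC50 was calculated from the change in signal density, generally averaged over two experiments. The fold change was taken relative to the IC50 against wild-type HBV plasmid.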

[5] = Serum human albumin and body weight monitoring of treated HBV-infected mice; type: in vivo; conditions: 0.02 mg/kg/day; for serum human albumin (h-albumin) levels: HBV^WT-infected mice; for body weights: treated mice, 14 days
HBV^WT [6] = assay: Southern blot assay, Huh-7 cells transfected with pHBV^WT; type: cell-based; conditions: Hepatitis B virus
[7] = Cytotoxicity in MT-4 cells; type: cell-based; conditions: human
[8] = system: HBVETV-R^L180M/S202G/M204V; assay: HBVETV-R viremia in hu-liver-chimeric-uPA+/+/SCID+/+ mice; type: in vivo; conditions: for effect on HBVETV-R^L180M/S202G/M204V viremia: 0.02 mg/kg/day oral once daily
Method in brief: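 Human-liver-chimeric uPA+/+/SCID+/+ mice (SCID, uPA-transgenic, liver partly repopulated with human hepatocytes) were inoculated with the HBV variant. Dosing began 8 weeks later, once daily at 0.02 mg/kg/day for 14 days. Serum viremia was followed as log10 copies/ml change from baseline, along with serum human albumin and body weight per mouse. Livers were examined histologically at the end of dosing.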

in vitro = type: cell-based; conditions: human
HBVADV-R^A181T/N236T = assay: Southern blot assay, Huh-7 cells transfected with ADV-resistant HBV plasmid; type: cell-based; conditions: Hepatitis B virus, Huh-7, read-out: IC50 against HBVADV-R^A181T/N236T
Method in brief: as §1

HIV-1 = conditions: read-out: in vitro anti-HIV-1 IC90 concentration; cited from earlier work
[9] = intraperitoneal administration 20 mg/kg; cited from earlier work
[10] = cited from earlier work
HIV-2 strains = assay: Activity against HIV-2 strains; type: cell-based; conditions: Table S1
[11] = Huh-7, read-out: IC50 against HBV^WT
[12] = Huh-7, read-out: IC50 against HBV^WT (Southern blot)

C=C1[C@H](CO)[C@@H](O)C[C@@H]1n1cnc2c(=O)[nH]c(N)nc21 [ETV, entecavir]
IC50 (HBV [1]): 0.7 ± 0.2 nM
effect on HBV^WT viremia (HBV^WT [2]): viremia levels significantly went down
mtDNA synthesis / mtDNA levels (HepG2 cells): no reduction of mtDNA synthesis was observed
L-lactate levels in culture medium (HepG2 cells): no L-lactate level changes were identified
viable cell numbers (MTT assay) (HepG2 cells): slight and moderate decreases in the cell viability
S.I. with Anti-HBV (CC50/IC50) (HBV [3]): > 140,000
number of HBV copies in HepG2 2.2.15 cells (HBV [3]; at 100 nM, 12-day culture, cells alone 9.0 × 10^5 copies/well): ~ 0.9 × 10^5 copies/well
S.I. with Anti-HIV-1 (CC50/IC50) (HIV-1NL4-3): 38
IC50 [4]: > 1000 nM
serum human albumin (h-albumin) levels [5]: comparable decrease of h-albumin levels
body weights [5]: no significant difference in body weights
IC50 (HBV^WT [6]; [11]): 14 ± 8 nM
IC50 (HBV^WT [6]; [12]): 14.1 nM
CC50 [7]: 39100 ± 8700 nM
effect on HBVETV-R^L180M/S202G/M204V viremia ([8]; 14 days): completely failed to reduce; also recorded: essentially no reduction
CC50 (in vitro): > 100000 nM
IC50 (HBVADV-R^A181T/N236T): 180 nM

OC[C@@H]1CC[C@H](n2cnc3c(O)ncnc32)O1 [ddI, 2′,3′-dideoxyinosine]
IC50 (HBV [1]): 3700 ± 700 nM
CC50 [7]: > 100000 nM
CC50 (in vitro): > 100000 nM

Nc1nc(NC2CC2)c2ncn([C@H]3C=C[C@@H](CO)C3)c2n1 [ABC, abacavir]
IC50 (HBV [1]): 3900 ± 1000 nM
S.I. with Anti-HBV (CC50/IC50) (HBV [3]): > 26
S.I. with Anti-HIV-1 (CC50/IC50) (HIV-1NL4-3): > 170
CC50 [7]: > 100000 nM
CC50 (in vitro): > 100000 nM

C#C[C@]1(CO)O[C@@H](n2cnc3c(N)nc(F)nc32)C[C@@H]1O [EFdA, 4′-ethynyl-2-fluoro-2′-deoxyadenosine]
IC50 (HBV [1]): 160 ± 30 nM
IC90 (HIV-1): ~5 nM
S.I. with Anti-HBV (CC50/IC50) (HBV [3]): > 630
S.I. with Anti-HIV-1 (CC50/IC50) (HIV-1NL4-3): 64,000
CC50 [7]: 19200 ± 5900 nM
CC50 (in vitro): > 100000 nM
maximal concentration [9]: 4 µg/mL
time of maximal concentration [9]: 30 min

C#C[C@]1(COP(=O)(O)OP(=O)(O)OP(=O)(O)O)O[C@@H](n2cnc3c(N)nc(F)nc32)C[C@@H]1O [EFdA-TP]
half-life [10]: ≥ 17 h

N#C[C@]1(CO)O[C@@H](n2cnc3c(N)nc(N)nc32)C[C@@H]1O [CAdA, 4′-C-cyano-2-amino-2′-deoxyadenosine]
IC50 (HBV [1]): 0.4 ± 0.2 nM
effect on HBV^WT viremia (HBV^WT [2]): significantly blocked the replication of HBV
greatest magnitude of serum HBV-DNA level reduction (HBV^WT [2]; HBV^WT-infected mice): -2.9 log10 copies/ml
mtDNA synthesis / mtDNA levels (HepG2 cells): significantly lowered the levels of mtDNA
L-lactate levels in culture medium (HepG2 cells): severely lowered the levels of L-lactate and viable cell numbers
viable cell numbers (MTT assay) (HepG2 cells): severely lowered the levels of L-lactate and viable cell numbers
S.I. with Anti-HBV (CC50/IC50) (HBV [3]): 9,500
S.I. with Anti-HIV-1 (CC50/IC50) (HIV-1NL4-3): 8,750
activity against HIV-2 strains (HIV-2 strains): potent activity against HIV-2 strains
IC50 [4]: 70 ± 10 nM
serum human albumin (h-albumin) levels [5]: moderately decreased h-albumin levels
body weights [5]: no significant difference in body weights
IC50 (HBV^WT [6]; [11]): 7 ± 10 nM
IC50 (HBV^WT [6]; [12]): 7.2 nM
CC50 [7]: 3500 ± 1200 nM
effect on HBVETV-R^L180M/S202G/M204V viremia ([8]; 14 days): significant level of viremia reduction by day 7
greatest magnitude of viremia reduction ([8]; HBVETV-R-infected mice, 0.02 mg/kg/day oral, 14 days, average of two mice): -1.4 log10 copies/ml
difference in viremia reduction magnitude between HBV^WT and HBVETV-R^L180M/S202G/M204V ([8]; mouse model): 30 fold
CC50 (in vitro): 3800 ± 1000 nM
IC50 (HBVADV-R^A181T/N236T): 90 ± 70 nM

Cc1cn([C@H]2C[C@H](N=[N+]=[N-])[C@@H](CO)O2)c(=O)[nH]c1=O [AZT, 3′-azido-3′-deoxythymidine]
IC50 (HBV [1]): > 100000 nM
S.I. with Anti-HIV-1 (CC50/IC50) (HIV-1NL4-3): 1,020
CC50 [7]: 30500 ± 3100 nM
CC50 (in vitro): > 100000 nM

CC(C)OC(=O)OCOP(=O)(CO[C@H](C)Cn1cnc2c(N)ncnc21)OCOC(=O)OC(C)C [TDF, tenofovir disoproxil fumarate]
IC50 (HBV [1]): 40 ± 10 nM
S.I. with Anti-HBV (CC50/IC50) (HBV [3]): > 2,500
S.I. with Anti-HIV-1 (CC50/IC50) (HIV-1NL4-3): 70
CC50 ([7]; MT-4 cells): 40400 ± 11300 nM
CC50 (in vitro): > 100000 nM

Source: paper PMC4589464 (Hepatology (Baltimore, Md.), 2015)
